Screens: PubChem, several laboratories
MC4R antagonist = MC4R antagonists of cAMP signaling, primary screen, cell-based, TR-FRET, antagonist arm of biased-ligand search; Melanocortin receptor 4 (Homo sapiens), P32245; MC4R-expressing cells, MTII-stimulated cAMP, LANCE TR-FRET; inhibition, % at 6.5 µM; 360,000 tested, 0.48% active; AID 540295, 2011;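 active = inhibition above its plate's cutoff, the mean of tested wells on that plate plus 3 SD, cut at about 29% in these data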;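 also: 0% = Melanotan II alone and 100% = Melanotan II plus saturating MCL0020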
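Assay system: U2OS cells stably expressing human melanocortin 4 receptor (MC4R) / Dosing: 6.5 µM / Timing: compound 30 min, challenge 1 h, detection 1 h / Measured by: Eu-cAMP/anti-cAMP TR-FRET, emission 671 nm / Replicates: singlicate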
Myeloid diff 2 = induction of myeloid progenitor differentiation, primary screen, cell-based, flow cytometry, MLPCN library; AID 624256, 2012; ER-HoxA9 myeloid progenitors, lysozyme-GFP differentiation; calls only at 10 µM; 360,000 tested, 1% active;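 active = normalized GFP-positive differentiation at or above the plate's own cutoff, the solvent-only control mean plus 3 SD; inconclusive = no clear call, values can overlap the other calls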;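 also: cells exposed to compound for four days before flow analysis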
Granule exo inh = LAMP-1 surface exposure blockers, TALL-104 cells – cell-based, flow cytometry, MLPCN library, primary screen | TALL-104 LAMP-1 surface exposure; cells stimulated with thapsigargin and PMA | inhibition, % at 10 µM | 360,000 tested, 0.66% active | AID 651702, 2012;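 active = inhibition above about 55%, limit read from the data; inconclusive = no clear call, values can overlap the other calls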
MC4R barr agon = MC4R agonists recruiting beta-arrestin, primary screen, cell-based, luminescence, agonist arm of biased-ligand search. Melanocortin receptor 4 (Homo sapiens), P32245. U2OS MC4R beta-arrestin complementation; percent of melanotan II response, DMSO zero. activation, % at 8.9 µM. 360,000 tested, 0.98% active;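 active = activation above a per-plate cutoff, the mean activation of sample wells on that plate plus 3 SD, cut at about 8% in these data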
EBI2 antag = EBI2 receptor antagonists, beta-arrestin recruitment, primary screen, cell-based, luminescence, 7a,25-OHC stimulation, uHTS; G-protein coupled receptor 183 (Homo sapiens), P32249; 7a,25-OHC stimulated; inhibition, % at 5 µM; 360,000 tested, 0.81% active; AID 651636, 2012; in the data active = inhibition above about 38%;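 also: enzyme fragment complementation signal reports receptor beta-arrestin coupling in cells; 0% = agonist plus DMSO wells and 100% = wells without agonist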
Target sequence (P32249 whole entry, looked up, the tested form may be a part): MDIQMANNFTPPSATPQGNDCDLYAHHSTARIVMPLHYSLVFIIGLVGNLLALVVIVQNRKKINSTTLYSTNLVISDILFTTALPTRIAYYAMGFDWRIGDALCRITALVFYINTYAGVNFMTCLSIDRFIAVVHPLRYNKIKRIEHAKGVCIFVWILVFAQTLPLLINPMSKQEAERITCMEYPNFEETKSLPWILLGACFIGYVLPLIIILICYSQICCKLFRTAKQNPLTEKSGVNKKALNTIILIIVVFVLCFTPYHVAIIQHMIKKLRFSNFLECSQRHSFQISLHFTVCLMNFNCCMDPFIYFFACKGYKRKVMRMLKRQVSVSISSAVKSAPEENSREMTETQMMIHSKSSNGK
* = called active by the depositor; i = inactive; ? = inconclusive; · = not tested or not shown; + = active, no number; ! = a repeat was not active. An excerpt weighted towards active compounds, which were near 3.7% of everything screened.

SMILES	MC4R antagonist	Myeloid diff 2	Granule exo inh	MC4R barr agon	EBI2 antag
O=C(COc1ccccc1F)Nc1nnc(C2CCCC2)s1	3	i	2	-3	-5
O=C1C=C(c2c(O)ccc3ccccc23)c2ccccc2C1=O	11	?	104*	4	-30
CC(C(=O)N1CCc2ccccc21)N1CCN(S(=O)(=O)c2ccc(C(F)(F)F)cc2)CC1 (stereo not drawn)	-4	i	-2	-2	-10
Cc1cc(NC(=O)CSc2nc3cc(Cl)ccc3o2)no1	9	i	-16	-2	1
CC1(Oc2ccccc2)CCN(Cc2csc3ccccc23)C1 (stereo not drawn)	-6	i	-9	1	13
COC(=O)c1ccc(OCC(=O)Nc2ccsc2C(=O)OC)cc1	20	i	0	6	-3
COc1ccc(Cl)cc1NC(=O)CSc1nc(NS(=O)(=O)c2ccc(C)cc2)cc(=O)[nH]1	0	+	40	1	6
COc1ccc(-c2cc(NC(=O)c3cncn3-c3ccccc3)ccc2OC)cc1	0	+	11	0	23
Cc1ccc(OCC(=O)Nc2ccc3c(c2)C(=O)NC3=O)c(C)c1	6	i	-16	-2	1
C(=Nc1cccc2c(N=Cc3ccco3)cccc12)c1ccco1	-1	i	103*	-3	-4
CCCCCCSc1ccc(-c2nc3ccc(Cl)cn3c2NC2CCCCC2)cc1	9	+	-1	2	9
COC(=O)Cn1c(=NC(=O)c2ccc(Cl)s2)sc2cc(F)ccc21	-1	i	-3	4	3
CCn1c(=NC(=O)CS(=O)(=O)c2ccc(F)cc2)sc2cccc(OC)c21	3	+	41	-2	4
COc1ccc(NC(=O)c2cc(-c3cc(F)ccc3OC(C)C)n[nH]2)c(C)c1	11	i	0	-3	8
CCN(CC(=O)N1CCOCC1)S(=O)(=O)c1ccc(Cl)cc1	11	i	2	-2	-7
Cc1ccc(CN2C(=O)N/C(=C\c3ccc(N4CCOCC4)cc3)C2=O)cc1	-2	i	4	8.6*	-2
CCOC(=O)N1CCN(C(=O)c2noc3c2COc2ccccc2-3)CC1	12	i	2	-2	2
CCOC(=O)[C@]12CCC=C1N(Cc1ccco1)C(=O)[C@H](CC(=O)NCc1ccc(C)o1)C2	·	i	-4	·	-5
COc1ccc(OC)c2sc(NC(=O)c3cccc(N4C(=O)CCC4=O)c3)nc12	7	i	1	-1	-10
Cc1ccc(C(=O)OC(C(=O)Nc2ccc(Cl)cc2C(F)(F)F)c2ccccc2)cc1 (stereo not drawn)	6	i	0	9.5*	9
Clc1ccccc1CN(Cc1ccccc1)C(c1cccs1)c1nnnn1C1CCCC1 (stereo not drawn)	4	i	2	0	30
O=C(O)c1ccc2c(c1)C(=O)N(c1cccc(S(=O)(=O)Nc3cccc(C(F)(F)F)c3)c1)C2=O	8	i	-17	-2	-4
CCn1c2ccccc2c2cc(NC(=O)c3cccc(OC)c3OC)ccc21	-2	+	-2	1	38
CCCCCN1C(=O)/C(=C/c2c(N3CCc4ccccc4C3)nc3ccccn3c2=O)SC1=S	11	+	-8	0	6
O=C(COC(=O)/C=C/c1ccccc1Cl)NC(=O)Cc1ccccc1	-4	i	-7	-1	-3
SMILES	MC4R antagonist	Myeloid diff 2	Granule exo inh	MC4R barr agon	EBI2 antag
CCN(CC)c1ccc(/C=C(/C#N)c2nc3ccc(C)cc3[nH]2)c(OC(C)C)c1	2	+	2	0	35
CC1=NOC(=O)/C1=C\c1ccc(-c2ccc(Cl)cc2Cl)o1	0	i	96*	-1	-26
O=[N+]([O-])c1ccc(COP(=O)(O)OCc2ccc([N+](=O)[O-])cc2)cc1	4	+!	15	-1	7
CCCN1CCCc2ccccc21	5	i	-5	-2	-2
COc1ccc(C(=O)Nc2cccc(NC(C)=O)c2)cc1OC	-1	+	-4	-1	-2
COc1ccc(C(=O)c2coc3ccc(O)c(CN4CCCCC4)c23)cc1	3	+	-3	-1	4
N#CC(C#N)=C1C=CC=CN1/C(=C\c1ccccc1Cl)C(=O)c1ccccc1	-11	i	68*	-4	22
COc1cccc(Cn2cc(-c3cccc(C(F)(F)F)c3)nn2)c1	1	i	-5	-1	5
COc1ccc(N2CCN(C(=O)COC(=O)CCc3ccccc3)CC2)cc1	8	i	-1	0	-8
COc1cccc(CNC(=O)CCCn2ncn3c(cc4occc43)c2=O)c1	2	+	-6	-2	-9
CC(NC(=O)c1ccco1)C(c1cccs1)N1CCN(c2ccccc2F)CC1 (stereo not drawn)	1	+	-1	0	3
COc1ccc(C(CCN(Cc2ccc(OC)c(OC)c2)C(C)=O)c2ccccc2)cc1 (stereo not drawn)	14	i	0	5	9
Cc1ccc(CC(=O)O/N=C(\N)c2ccncc2)cc1	5	+	-7	0	0
CC1=C(C(=O)O)CC(S(=O)(=O)O)C1(C)C (stereo not drawn)	13	i	-12	-3	-14
CCCNC(=O)Cn1c(=O)/c(=C\c2ccc(-c3cccc([N+](=O)[O-])c3)o2)s/c1=C\C(=O)C(C)(C)C	4	+	2	-2	11
CCOC(=O)C1CCCN(CCC(=O)Nc2cccc(Cl)c2C)C1 (stereo not drawn)	-6	i	1	-2	-3
CCOC(=O)C1=C(CSc2nc(-c3ccccc3)ccc2C#N)OC(N)=C(C#N)C1c1ccccc1 (stereo not drawn)	14	+	1	-1	16
Cc1ccc(F)c(S(=O)(=O)NC(=O)C2(C)CCN2C(=O)c2ccc(C(F)(F)F)nc2C)c1 (stereo not drawn)	-6	i	-4	1	-3
Cc1ccc(C(=O)N/C(=C\c2ccc(-c3ccc([N+](=O)[O-])cc3)o2)C(=O)NC2CCS(=O)(=O)C2)cc1 (stereo not drawn)	5	i	-4	-3	-8
COc1cc(N)c(Cl)cc1C(=O)OCC(=O)NC(=O)NCc1ccco1	12	i	6	-1	-5
CN(c1ccccc1)c1nc(N)c([N+](=O)[O-])c(Nc2ccccc2F)n1	11	i	76*	-3	39
CCOC(=O)N1CCc2cc(OC)c(OC)c3c2c1cc1cc(OC)c(OC)cc13	-11	·	26	1	-14
CC(=O)N1CCCc2ccc(NS(=O)(=O)c3ccc(C)c(C)c3)cc21	6	+	-3	1	-3
